Entries after “also recorded” stand apart in the source; their conditions may differ.
Tests used:
cathepsin L [1] = biological target: T1, cathepsin L (Homo sapiens, UniProt P07711); test: Cathepsin L reaction progress curves / reversibility; type: biochemical; conditions: separate experiments, Supplementary data
Method in brief: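 No pre-incubation. Test compound at final 10, 5, 1, 0.5, 0.1, 0.01 and 0.005 µM was mixed with Z-FR-AMC (final 10 µM), and the reaction was started by adding cathepsin L in assay buffer. AMC fluorescence (ex 355/em 460 nm) was read every 30 s for 50 min.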

[2] = tested on: MDA-MB-231 breast cancer cells; test: MDA-MB-231 cell migration assay; type: cell-based, human; conditions: 25 μM
Method in brief: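 MDA-MB-231 cells (DMEM, 10% FBS, gentamycin) were trypsinised at 80% confluence and counted. Each insert (8 µm pores, no Matrigel) received 50,000 cells in DMEM with 2% DMSO and test compound at 25 or 10 µM; the lower chamber held DMEM with 10% FBS as chemoattractant. E-64 served as positive control. After 24 h at 37 °C and 5% CO2, migrated cells were methanol-fixed and Diff-stained. Values were normalised to 2% DMSO vehicle, in triplicate.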

C3H mammary carcinoma = test: Growth inhibition of C3H mammary carcinoma in CDF1 mice; type: in vivo; conditions: 20 mg/kg i.p., 5 daily treatments
HUVECs = test: Cytotoxicity assay; type: cell-based, human; conditions: normal primary cells
Method in brief: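 Pooled-donor HUVECs were grown on collagen-1-coated flasks in M200 with gentamycin, amphotericin B and low-serum growth supplement at 37 °C and 5% CO2, used at passage 5 or lower. Cells were seeded at 9,000/well for 24 h, then given ten-fold serial dilutions of test compound for 48 h. Plates were TCA-fixed and stained with 0.4% SRB for 30 min. Absorbance was read at 540 nm, normalised to 630 nm. GI50 came from at least two replicates, averaged over at least three experiments.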

human liver cathepsin L = human liver cathepsin L (Homo sapiens, UniProt P07711); test: Cathepsin L inhibition assay; type: biochemical; conditions: tested up to 10,000 nM
Human liver Cathepsin B = Human liver Cathepsin B (Homo sapiens, UniProt P07858); test: Cathepsin B inhibition assay; type: biochemical
Method in brief: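 Human liver cathepsin B was pre-incubated with the test compound for 5 min at 37 °C, then Z-RR-AMC was added. Fluorescence (ex 355/em 460 nm) was read over 5 min at 37 °C. IC50 was fitted from triplicate experiments.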

[3] = E/Z isomerization in solution followed by 1H NMR; type: physicochemical; conditions: acetone, one week; isolated as Z isomer
cathepsin L [4] = biological target: T1, cathepsin L; conditions: cited from earlier work

T1 sequence (P07711 114-288 limits assumed): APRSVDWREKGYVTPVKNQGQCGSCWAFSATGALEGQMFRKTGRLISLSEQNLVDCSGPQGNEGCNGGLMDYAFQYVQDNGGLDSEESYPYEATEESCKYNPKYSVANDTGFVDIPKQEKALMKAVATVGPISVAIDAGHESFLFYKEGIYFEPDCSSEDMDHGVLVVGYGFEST
T1 sequence (P07711 292-333 limits assumed): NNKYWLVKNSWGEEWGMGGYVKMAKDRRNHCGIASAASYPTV
human liver cathepsin L, sequence (P07711 114-288 limits assumed): as the sequence (P07711 114-288 limits assumed) above
human liver cathepsin L, sequence (P07711 292-333 limits assumed): as the sequence (P07711 292-333 limits assumed) above

NC(=S)N/N=C(\c1ccccc1)c1cccc(C(=O)c2ccccc2)c1 [Compound 1, 3-Benzoylbenzophenone thiosemicarbazone]
reversibility of cathepsin L inhibition (cathepsin L [1]): slowly reversible
increase in inhibition of migration compared with positive control E-64 [2]: greater than 2 fold
tumor growth delay (in words) (C3H mammary carcinoma; C3H mammary carcinoma in CDF1 mice): showed efficacy in tumor growth delay; also recorded: modest, statistically relevant efficacy in tumor growth delay; also recorded: delayed growth in vivo
tolerability in mouse model (C3H mammary carcinoma; CDF1 mice bearing C3H mammary carcinoma): well-tolerated
cytotoxicity toward HUVECs (in words) (HUVECs): low cytotoxicity; also recorded: very low cytotoxicity

NC(=S)N/N=C(\c1ccc(F)cc1)c1cccc(C(=O)c2ccc(F)cc2)c1 [Compound 8, 1,3-Bis(4-fluorobenzoyl)benzene thiosemicarbazone]
cytotoxicity toward HUVECs (in words) (HUVECs): low cytotoxicity; also recorded: very low cytotoxicity

NC(=S)N/N=C(\c1ccc(Br)cc1)c1cccc(/C(=N/NC(N)=S)c2ccc(Br)cc2)c1 [Compound 10, 1,3-Bis(4-bromobenzoyl)benzene bis-thiosemicarbazone]
activity against cathepsin L (in words) (human liver cathepsin L): no activity
activity against cathepsin B (in words) (Human liver Cathepsin B): inactive

CC(C)Oc1ccc(C(=O)c2cccc(/C(=N/NC(N)=S)c3ccc(OC(C)C)cc3)c2)cc1 [Compound 14, 1,3-Bis(4-isopropoxybenzoyl)benzene thiosemicarbazone]
activity against cathepsin L (in words) (human liver cathepsin L): inactive

NC(=S)N/N=C(\c1cccc(O)c1)c1cc(Br)cc(C(=O)c2cccc(O)c2)c1 [Compound 31, 1,3-Bis(3-hydroxybenzoyl)-5-bromobenzene thiosemicarbazone]
cytotoxicity toward HUVECs (in words) (HUVECs): very low cytotoxicity

NC(=S)N/N=C(\c1cc(Br)cc(C(=O)c2ccccc2F)c1)c1ccccc1F [Compound 32, 1,3-Bis(2-fluorobenzoyl)-5-bromobenzene thiosemicarbazone]
reversibility of cathepsin L inhibition (cathepsin L [1]): slowly reversible
cytotoxicity toward HUVECs (in words) (HUVECs): low cytotoxicity; also recorded: very low cytotoxicity
isomerization on standing in solution [3]: did not isomerize

NC(=S)NN=C(c1cccc(O)c1)c1cccc(Br)c1 [X, (3-bromo-3′-hydroxybenzophenone) thiosemicarbazone]
kinetic analysis of cathepsin L inhibition (cathepsin L [4]): time-dependent and slowly reversible

— paper PMC4824049 (Bioorganic & medicinal chemistry, 2015)
